Measured values from different studies.
Cell line: K562
Observed: cell growth or viability

Structure (SMILES)	test	conditions	IC50
FC(F)(F)c1ccc(-c2cc(CNc3cccc4cccnc34)on2)cc1	MTS	72 h	> 100 µM
CC(C)[C@@H]1NC(=O)[C@H](Cc2c[nH]cn2)NC1=O	MTT		> 15 µM
O=C(NO)c1ccc(Cn2cnc3c(Nc4cccc([N+](=O)[O-])c4)ncnc32)cc1	MTT	72 h	10.4 µM
O=c1cc(OCc2cc(-c3ccc(Cl)cc3Cl)no2)c2ccccc2o1	MTS	72 h	> 100 µM
COc1cccc2c1C(=O)c1c(O)c3c(c(O)c1C2=O)C[C@@](O)(C(=O)CO)C[C@@H]3O[C@H]1C[C@H](N)[C@H](O)[C@H](C)O1		96 h	0.13 µM
O=C(NO)c1ccc(Cn2cnc3c(Nc4ccc(Br)cc4F)ncnc32)cc1	MTT	72 h	5.18 µM
CC(C)[C@@H]1NC(=O)/C(=C/c2cnc[nH]2)NC1=O	MTT		> 15 µM
COc1ccc(Nc2ncnc3c2ncn3Cc2ccc(C(=O)Nc3ccccc3N)cc2)cc1	MTT	72 h	> 50 µM
c1ccc(-c2cc(CNc3cccc4cccnc34)on2)cc1	MTS	72 h	> 100 µM
CN1CCC(NC2CCc3[nH]c4c(C(N)=O)ccc(-c5ccccc5Cl)c4c3C2)CC1 (stereo not shown)			0.0214 µM
